Reference: PMC5026623 (Circulation research, 2016)

Target: apoA1 (Homo sapiens, UniProt P02647)
Test: surface plasmon resonance, protein immobilised on CM5 chip
Format: binding
How it was run: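 Biosensor binding-kinetics run: apoA1 covalently coupled to a CM5 sensor chip, with apoA2 and apoE coupled the same way for comparison. Kinetics of test lipid binding to the immobilised protein recorded.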

Chain of apoA1 (P02647 25-267): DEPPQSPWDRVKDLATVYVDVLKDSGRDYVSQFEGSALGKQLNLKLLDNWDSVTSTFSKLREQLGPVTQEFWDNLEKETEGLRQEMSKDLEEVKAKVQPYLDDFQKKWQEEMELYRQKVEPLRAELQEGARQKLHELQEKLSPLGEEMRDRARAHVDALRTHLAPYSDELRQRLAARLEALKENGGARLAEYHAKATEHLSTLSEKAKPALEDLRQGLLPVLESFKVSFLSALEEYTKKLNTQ

With PIP2 the Kd was 0.14 µM.
